According to ChEMBL document CHEMBL4393683, “A combinatorial approach for the discovery of drug-like inhibitors of 15-lipoxygenase-1” (Eur J Med Chem, 2019):
pEC50, pIC50: −log10 of the molar value. Activity calls are given as the source filed them. The calls are words filed in the database; no cut-off is given here.

Key:
[1] = Antioxidant activity assessed as DPPH radical scavenging activity incubated for 15 mins under dark condition by spectrophotometric method; assay type: functional
Summary of the method: (§1)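 DPPH radical-scavenging assay run in triplicate in MeOH with 10% DMSO. Compounds were serially diluted 10-fold from a top concentration of 1 mM, or 250 or 500 µM for some, down to 1 nM, with DPPH fixed at 0.1 mM. Incubation was 15 min at ambient temperature, protected from light, with A517 read. The compound-only series was subtracted, data normalized to no-inhibitor absorbance, and EC50 fitted by nonlinear dose–response.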

[2] = Antioxidant activity assessed as ferric ion reducing activity by measuring Fe2+ levels using Fe2+-TPTZ measured 15 secs for 5 mins by FRAP assay; assay type: functional
[3] = Stability of compund in pH 7.5 HEPES buffer at 25 uM in presence of human recombinant N-terminal His6-tagged 15-LOX1 expressed in Escherichia coli BL21(DE3) by UV absorption analysis; assay type: physicochemical; conditions: pH 7.5, 25 µM
Summary of the method: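 LA-free control in 25 mM HEPES pH 7.5 at 25 µM compound, run in triplicate. Buffer plus compound was mixed with 10 µL ethanol in place of substrate, then 15-LOX-1 enzyme solution was added. DMSO/buffer served as the vehicle control and buffer replaced enzyme in the blank. Absorbance at 234 nm was monitored over time.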

[4] = target: T1, Polyunsaturated fatty acid lipoxygenase ALOX15 (Homo sapiens, UniProt P16050); assay: Inhibition of human recombinant N-terminal His6-tagged 15-LOX1 expressed in Escherichia coli BL21(DE3) using linoleic acid as substrate preincubated for 8 mins followed by substrate addition by UV absorption analysis
T1 sequence (P16050 whole entry): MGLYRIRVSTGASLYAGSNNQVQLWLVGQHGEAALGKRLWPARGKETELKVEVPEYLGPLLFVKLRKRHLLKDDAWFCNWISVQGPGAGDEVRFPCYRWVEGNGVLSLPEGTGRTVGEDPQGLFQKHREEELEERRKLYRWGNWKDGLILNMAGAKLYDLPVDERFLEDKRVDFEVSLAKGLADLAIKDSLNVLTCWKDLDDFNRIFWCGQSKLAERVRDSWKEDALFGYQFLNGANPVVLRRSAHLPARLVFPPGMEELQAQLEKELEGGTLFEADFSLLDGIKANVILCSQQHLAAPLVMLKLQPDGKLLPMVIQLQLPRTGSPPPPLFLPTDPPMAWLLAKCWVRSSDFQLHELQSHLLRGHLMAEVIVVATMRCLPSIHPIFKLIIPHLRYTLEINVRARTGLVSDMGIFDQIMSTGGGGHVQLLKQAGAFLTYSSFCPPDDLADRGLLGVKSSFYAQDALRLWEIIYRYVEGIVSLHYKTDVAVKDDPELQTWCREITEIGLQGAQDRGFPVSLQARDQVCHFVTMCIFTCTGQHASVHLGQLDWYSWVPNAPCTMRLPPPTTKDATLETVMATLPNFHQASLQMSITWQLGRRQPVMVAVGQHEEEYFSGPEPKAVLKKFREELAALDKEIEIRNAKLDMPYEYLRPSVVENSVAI

[5] = Stability of compund in pH 7.5 HEPES buffer at 25 uM in presence of substrate linoleic acid by UV absorption analysis; assay type: physicochemical; conditions: pH 7.5, 25 µM
Summary of the method: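 Enzyme-free control in 25 mM HEPES pH 7.5 at 25 µM compound, run in triplicate, with buffer replacing enzyme. 10 µL of 500 µM linoleic acid stock in ethanol was added; ethanol alone served as the blank, and DMSO/buffer as the vehicle control. Absorbance at 234 nm was monitored over time.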

[6] = Antioxidant activity assessed as DPPH radical scavenging activity at 500 uM incubated for 15 mins under dark condition by spectrophotometric method; assay type: functional; summary of the method: as §1
[7] = Antioxidant activity assessed as DPPH radical scavenging activity at 250 uM incubated for 15 mins under dark condition by spectrophotometric method; assay type: functional; summary of the method: as §1

## O=C1O[C@H]([C@@H](O)CO)C(O)=C1O [ASCORBIC ACID]
[1]
  pEC50: 4.76

## CCOC(=O)c1[nH]c2cc(Cl)ccc2c1C=O
[1]
  Activity: inactive
[2]
  Activity: < 50 µmol/L

## CCOC(=O)c1[nH]c2cc(Cl)ccc2c1/C=N/NC(=O)C1CCN(C(=O)OC(C)(C)C)CC1
[1]
  Activity: inactive
[3]
  Stability: Stable
[2]
  Activity: < 50 µmol/L
[4]
  pIC50: 6.33
[5]
  Stability: Stable

## CCOC(=O)c1[nH]c2cc(Cl)ccc2c1/C=N/NC(=O)COc1ccc([N+](=O)[O-])cc1
[4]
  pIC50: < 5.00

## CCOC(=O)c1[nH]c2cc(Cl)ccc2c1/C=N/NC(=O)CCC(C)C
[4]
  pIC50: < 5.00

## CCOC(=O)c1[nH]c2cc(Cl)ccc2c1/C=N/NC(=O)Cc1cccs1
[4]
  pIC50: < 5.00

## CCOC(=O)c1[nH]c2cc(Cl)ccc2c1/C=N/NC(=O)Cc1cccc(O)c1
[1]
  Activity: inactive
[3]
  Stability: Stable
[2]
  Activity: < 50 µmol/L
[4]
  pIC50: 5.74
[5]
  Stability: Stable

## CCOC(=O)c1[nH]c2cc(Cl)ccc2c1/C=N/NC(=O)CCc1ccccc1
[4]
  pIC50: < 5.00

## CCCCC(=O)N/N=C/c1c(C(=O)OCC)[nH]c2cc(Cl)ccc12
[4]
  pIC50: < 5.00

## CCOC(=O)c1[nH]c2cc(Cl)ccc2c1/C=N/NC(=O)[C@H](Cc1ccccc1)NC(=O)OC(C)(C)C
[4]
  pIC50: < 5.00

## CCOC(=O)c1[nH]c2cc(Cl)ccc2c1/C=N/NC(=O)COc1ccc(Cl)cc1Cl
[1]
  Activity: inactive
[3]
  Stability: Stable
[2]
  Activity: < 50 µmol/L
[5]
  Stability: Stable

## CCOC(=O)c1[nH]c2cc(Cl)ccc2c1/C=N/NC(=O)COc1ccc(Cl)cc1
[3]
  Stability: Stable
[2]
  Activity: < 50 µmol/L
[6]
  Activity: inactive
[5]
  Stability: Stable

## CCOC(=O)c1[nH]c2cc(Cl)ccc2c1/C=N/NC(=O)CSc1nc2ccccc2[nH]1
[1]
  Activity: inactive
[3]
  Stability: Stable
[2]
  Activity: < 50 µmol/L
[5]
  Stability: Stable

## CCOC(=O)c1[nH]c2cc(Cl)ccc2c1/C=N/NC(=O)c1cc(C(C)(C)C)nn1Cc1cccc(C)c1
[1]
  Activity: inactive
[2]
  Activity: < 50 µmol/L
[4]
  pIC50: 5.37

## CCOC(=O)c1[nH]c2cc(Cl)ccc2c1/C=N/NC(=O)Cc1ccc(OC)c(OC)c1
[3]
  Stability: Stable
[2]
  Activity: < 50 µmol/L
[7]
  Activity: inactive
[5]
  Stability: Stable

## CCOC(=O)c1[nH]c2cc(Cl)ccc2c1/C=N/NC(=O)CCCOc1ccc(Cl)cc1Cl
[4]
  pIC50: < 5.00

## CCOC(=O)c1[nH]c2cc(Cl)ccc2c1/C=N/NC(=O)CNc1cccc([N+](=O)[O-])c1
[4]
  pIC50: < 5.00

## CCOC(=O)c1[nH]c2cc(Cl)ccc2c1/C=N/NC(=O)COc1ccccc1
[2]
  Activity: < 50 µmol/L
[4]
  pIC50: < 5.00
[6]
  Activity: inactive

## CCOC(=O)c1[nH]c2cc(Cl)ccc2c1/C=N/NC(=O)COc1cccc2ccccc12
[4]
  pIC50: < 5.00

## CCOC(=O)c1[nH]c2cc(Cl)ccc2c1/C=N/NC(=O)CC1CCCC1
[4]
  pIC50: < 5.00

## CCOC(=O)c1[nH]c2cc(Cl)ccc2c1/C=N/NC(=O)Cc1ccccc1
[1]
  Activity: inactive
[2]
  Activity: < 50 µmol/L
[4]
  pIC50: < 5.00

## CCOC(=O)c1[nH]c2cc(Cl)ccc2c1/C=N/NC(=O)Cc1cccnc1
[1]
  Activity: inactive
[3]
  Stability: Stable
[2]
  Activity: < 50 µmol/L
[5]
  Stability: Stable

## CCOC(=O)c1[nH]c2cc(Cl)ccc2c1/C=N/NC(=O)COc1ccccc1Cl
[3]
  Stability: Stable
[2]
  Activity: < 50 µmol/L
[7]
  Activity: inactive
[5]
  Stability: Stable
